This is an account of results in PMC6847114 (Nucleic Acids Research, 2019).

The nature of series [1]: n-Octanol/aqueous partitioning. Format: physicochemical. The following applies: n-octanol / Tris–HCl buffer 10 mM pH 7.4, Ru 100 μM. A digest of the protocol: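 Shake-flask partitioning of the Ru complex between n-octanol and aqueous Tris–HCl (10 mM, pH 7.4), run with or without highly chlorinated phenols (penta-, tetra- or trichlorophenols) at different Ru:phenol ratios. The complex was quantified in each phase by UV-vis absorbance. Ion-pair lipophilicity is reported as n-octanol-phase absorption intensity at Ru/phenol 1:10, multiplied by 10.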

For the next series, the system named is HeLa cells. Format: cell-based. The following applies: Ru 100 μM + HCPs 300 μM; for Nuclear uptake of [Ru(bpy)2(dppz)]^2+ in full medium: full medium containing serum, CLSM.
For series [2] the following is noted: ref [52]; cited from earlier work.
The conditions of series [3]: ref [53],[54]; cited from earlier work.

One may read the pKa as the negative logarithm of the acid dissociation constant.

Regarding `Oc1c(Cl)c(Cl)c(Cl)c(Cl)c1Cl` [PCP, pentachlorophenol], the “Lipophilicity of the ion-pairing complex formed with [Ru(bpy)2(dppz)]Cl2” value in series [1] is “most lipophilic”. Further, in the series with HeLa cells, the “Nuclear uptake of [Ru(bpy)2(dppz)]^2+ in full medium” value is reported as “facilitated”. Also, the “log Kow” value in series [2] is listed as 5.01.
Take `Oc1cc(Cl)c(Cl)c(Cl)c1Cl` [2,3,4,5-TeCP, 2,3,4,5-tetrachlorophenol]: the “Lipophilicity of the ion-pairing complex formed with [Ru(bpy)2(dppz)]Cl2” value in series [1] is “least hydrophobic”. Further, the “Nuclear uptake of [Ru(bpy)2(dppz)]^2+ in full medium” value in the series on HeLa cells was “facilitated”. Also, the “Cellular and nuclear uptake of [Ru(bpy)2(dppz)]^2+ by luminescence” value with HeLa cells (serum-free medium, flow cytometry and CLSM) is “most effective”. The “log Kow” value in series [2] is on record as 4.95. Further, in series [3], the pKa is given as 5.64.
